Screening data (PubChem)
IDH1 mut inh = inhibitors of IDH1 R132H reductase, primary screen, biochemical, plate reader, single point | actives 0.18% (n = 70,000) | AID 624101, 2012 | Isocitrate dehydrogenase [NADP] cytoplasmic (Homo sapiens), O75874 | inhibition, % at 10 µM | diaphorase/resazurin fluorescence, 60 min; in the data active means inhibition above about 34%; inconclusive means no clear call, values can overlap the other calls; inactive means below about 11%;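 further: 0% = DMSO and 100% = no enzyme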
Target sequence (O75874 whole entry R132H): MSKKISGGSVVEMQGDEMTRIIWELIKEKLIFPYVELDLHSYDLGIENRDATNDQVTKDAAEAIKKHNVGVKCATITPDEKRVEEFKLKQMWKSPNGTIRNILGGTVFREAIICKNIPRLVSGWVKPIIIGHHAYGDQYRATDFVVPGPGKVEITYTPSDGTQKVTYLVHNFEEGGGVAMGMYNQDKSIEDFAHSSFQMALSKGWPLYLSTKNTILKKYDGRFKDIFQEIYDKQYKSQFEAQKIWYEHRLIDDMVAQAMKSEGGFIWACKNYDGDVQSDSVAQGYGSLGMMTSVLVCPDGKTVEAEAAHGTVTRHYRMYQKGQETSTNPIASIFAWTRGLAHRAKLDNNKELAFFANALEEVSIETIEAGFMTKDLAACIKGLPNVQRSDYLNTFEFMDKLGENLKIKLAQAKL
T cruzi growth-1 = T. cruzi intracellular proliferation inhibitors, primary screen, cell-based, beta-gal Tulahuen parasites, NIH3T3 host, luminescence; T. cruzi beta-gal in NIH3T3, GalScreen luminescence, 90 h; inhibition, % at 8.34 µM; actives 5.9% (n = 77,000);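 active means mean inhibition above about 93%, with at least 55% of replicates each passing it, limit read from the data, passing the limit was not always enough; inconclusive means only one of those two conditions holds; inactive means neither condition holds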
GASC1 inh = inhibitors of GASC-1 (KDM4C) histone demethylase, primary screen, biochemical, single concentration HTS | Lysine-specific demethylase 4C (Homo sapiens), Q9H3R0 | GST-KDM4C 2-372, H3K9me3 peptide, LANCE TR-FRET | inhibition, % at 12.5 µM | actives 0.15% (n = 96,000);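 active means mean replicate inhibition above about 25%, with at least 55% of replicates also reaching it, limit read from the data, passing the limit was not always enough; inconclusive means only one of those two conditions met; inactive means neither condition met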
Target sequence (Q9H3R0 2-372 limits assumed): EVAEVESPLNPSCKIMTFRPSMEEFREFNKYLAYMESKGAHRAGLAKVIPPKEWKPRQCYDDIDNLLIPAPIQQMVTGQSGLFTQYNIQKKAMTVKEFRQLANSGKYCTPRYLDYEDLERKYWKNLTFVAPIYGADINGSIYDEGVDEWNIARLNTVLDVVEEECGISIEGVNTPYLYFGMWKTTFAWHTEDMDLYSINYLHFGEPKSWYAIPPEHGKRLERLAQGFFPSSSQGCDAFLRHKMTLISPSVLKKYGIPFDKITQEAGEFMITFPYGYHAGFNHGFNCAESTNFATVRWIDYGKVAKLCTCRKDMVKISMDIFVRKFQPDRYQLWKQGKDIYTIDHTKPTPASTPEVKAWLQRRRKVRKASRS
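reagent = H3K9me3 peptide substrate, Fe(II), 2-oxoglutarate | system = GST-tagged GASC-1 (JMJD2C) catalytic fragment, aa 2-372 | amount = enzyme final amount 10 nM | read-out = Fall in 671/618 emission ratio as inhibition | medium = HEPES buffer, pH 7.5, plus ascorbate | schedule = 30 min reaction, 60 min detection, RT | measured by = LANCE TR-FRET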
Pf Dd2 growth = P. falciparum Dd2 growth inhibitors, primary screen, SYBR Green fluorescence, single dose replicates; AID 1159554, 2015; activity change, % at 10 µM; actives 2.3% (n = 94,000); 72 h; stronger effect = lower value; in the data active means activity change below about -80%; inconclusive means no clear call, values can overlap the other calls
T cruzi growth-2 = T. cruzi intracellular proliferation inhibitors, confirmation, cell-based, NIH3T3 host, beta-gal parasite, luminescence, cherry-pick | actives 72% (n = 5,600) | T. cruzi beta-gal in NIH3T3, GalScreen luminescence, 90 h | inhibition, % at 8.35 µM | shares compounds with T cruzi growth-1;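 active means mean replicate inhibition above about 95% and at least 55% of replicates individually reaching it, limit read from the data; inconclusive means only one of the two criteria is met; inactive means neither criterion is met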
T cruzi growth-3 = inhibitors of intracellular T. cruzi replication, confirmation, NIH3T3 host cells, beta-gal parasites, cherry-pick, set 2; shares compounds with T cruzi growth-1; T. cruzi beta-gal in NIH3T3, GalScreen luminescence, 90 h; inhibition, % at 2.09 µM; actives 21% (n = 5,600); AID 651740, 2012;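 active means mean inhibition above about 95%, with at least 55% of replicates also reaching it, limit read from the data; inconclusive means meets just one of the two conditions; inactive means meets neither condition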;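 further: plate controls were neutral control median for no effect and positive control median for full effect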
NIH3T3 tox = cytotoxicity in mouse NIH/3T3 fibroblasts, confirmation, cytotoxicity control for T. cruzi proliferation inhibitor project, cell-based, cherry-pick, single point. shares compounds with T cruzi growth-1. actives 14% (n = 5,600). NIH/3T3 viability, CellTiter-Glo ATP luminescence, 90 h. cytotoxicity (signal decrease), % at 8.35 µM;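 active means mean signal decrease across replicates above about 35% based on untreated-well scatter, with enough replicates individually passing, limit read from the data; inconclusive means no rule stated though some were filed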;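 further: 0% = median of neutral control wells and 100% = median of positive control wells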
3T3 cytotox 2 = NIH/3T3 fibroblast cytotoxicity, confirmation, cytotoxicity control, cell-based, cherry-pick, single point, set 2 | shares compounds with T cruzi growth-1 | NIH/3T3 viability, CellTiter-Glo ATP luminescence, 90 h | inhibition, % at 24.9 µM | actives 56% (n = 5,600) | AID 651744, 2012;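 active means mean loss of cell viability signal at or above a set limit, and enough replicates individually reaching it; inconclusive means meets only the mean limit or only the replicate share; inactive means meets neither condition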;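 further: 0% = median of neutral control wells and 100% = median of positive control wells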
* hit, by the source's call; u = inconclusive; x = no result shown. Hits are enriched below; roughly 5.9% of the tested compounds scored in any of these assays.

SMILES | IDH1 mut inh | T cruzi growth-1 | GASC1 inh | Pf Dd2 growth | T cruzi growth-2 | T cruzi growth-3 | NIH3T3 tox | 3T3 cytotox 2
Cc1ccc(CN(CC(=O)O)S(=O)(=O)c2ccc(Br)cc2)cc1 | -0.4 | x | x | x | x | x | x | x
COc1ccccc1-c1ccc([C@H]2[C@@H](CO)N(C(=O)C3CCC3)[C@H]2C#N)cc1 | -0.1 | 98.7* | -1.2 | 30.1 | 29.7 | -26.2 | 12.1 | -6.0
Cc1noc(C)c1S(=O)(=O)N(C)C[C@H]1OCCCC[C@@H](C)Oc2ccc(NC(=O)Nc3ccc4c(c3)OCO4)cc2C(=O)N([C@@H](C)CO)C[C@H]1C | 1.6 | 107.6* | -0.6 | -78.1 | 105.5* | 24.5 | 28.0 | 21.0
O=C(NC1CCCC1)N1CCCCN2[C@H](CO)[C@H](c3ccc(-c4ccccc4)cc3)[C@@H]2C1 | x | 112.7* | 1.5 | 15.6 | 113.4* | 78.7 | -16.8 | 63.0*
COc1ccc(C#Cc2ccc3c(c2)[C@@H]2[C@@H](CCN2C(=O)c2ccccc2F)[C@H](CO)N3C)cc1 | x | u | 0.3 | -55.1 | 110.6* | u | 33.3 | 54.2*
O=C(CC1NC2CCCCC2NC1=O)Nc1ccc(Cl)cc1 (stereo unspecified) | 0.3 | x | x | x | x | x | x | x
Cc1cc(Br)ccc1NC(=O)CN(C)S(=O)(=O)c1ccc(Cl)cc1 | -0.1 | x | x | x | x | x | x | x
CC(C)CC#Cc1ccc2c(c1)O[C@H](CN(C)C(=O)Cc1ccncc1)[C@@H](C)CN([C@H](C)CO)S2(=O)=O | 5.5 | u | 1.0 | -65.0 | 100.7* | 69.9 | 3.4 | -7.0
COC(=O)C[C@H]1CC[C@H]2[C@H](COc3ccc(NC(=O)Nc4cccc(Cl)c4)cc3C(=O)N2C)O1 | x | 100.7* | -1.3 | -3.4 | 103.2* | u | u | 45.8*
COc1ccc(C#Cc2ccc([C@H]3[C@@H](CO)N4CCCCN(S(=O)(=O)c5ccccc5)C[C@H]34)cc2)cc1 | x | 101.4* | -1.3 | -72.7 | 97.9* | 76.4 | 25.1 | 104.5*
COc1ccc(S(=O)(=O)N2C[C@@H](O)COC[C@H]3O[C@H](CC(=O)NCc4ccc(Cl)c(Cl)c4)CC[C@@H]32)cc1 | x | 129.0* | 0.2 | -8.4 | 91.8 | 21.6 | -1.9 | 43.0*
COc1ccc(S(=O)(=O)Nc2ccc3c(c2)C(=O)N([C@H](C)CO)C[C@H](C)[C@H](CN(C)S(=O)(=O)c2ccc(Cl)cc2)OCCCC[C@H](C)O3)cc1 | -1.6 | u | 0.1 | -56.0 | 103.1* | 107.2* | -11.7 | 24.5
Cc1ccc(S(=O)(=O)Nc2ccc3c(c2)C(=O)N([C@@H](C)CO)C[C@@H](C)[C@@H](CN(C)Cc2ccc4c(c2)OCO4)OCCCC[C@H](C)O3)cc1 | x | u | -0.3 | -62.9 | 86.1 | u | 60.6* | 104.2*
CO[C@H]1CN(C)C(=O)c2ccc(NS(=O)(=O)c3cccc(F)c3)cc2OC[C@H](C)N(Cc2cc(F)ccc2F)C[C@H]1C | 0.2 | x | 0.1 | -26.5 | x | x | x | x
C[C@@H]1CCCCO[C@H](CN(C)Cc2ccc(C(F)(F)F)cc2)[C@H](C)CN([C@@H](C)CO)C(=O)c2cc(NC(=O)Nc3ccccc3)ccc2O1 | x | 76.7 | -1.5 | -75.6 | x | x | x | x
CNS(=O)(=O)c1ccc(NC(=O)c2cc(-c3cccnc3)nc3ccc(Br)cc23)cc1 | 0.4 | x | x | x | x | x | x | x
COc1ccc(CNC(=O)CCn2c(=O)c3sccc3n(Cc3cc(C)ccc3C)c2=O)cc1 | 0.5 | x | x | x | x | x | x | x
N#C[C@H]1[C@@H](c2ccc(-c3ccccc3F)cc2)[C@@H](CO)N1C(=O)C1CC1 | -0.1 | 104.0* | -2.6 | 27.4 | 106.7* | 61.6 | 27.4 | u
C[C@H]1CCCCO[C@@H](CN(C)C(=O)Nc2cccc3ccccc23)[C@@H](C)CN([C@@H](C)CO)C(=O)c2cc(NC(=O)Cc3ccccc3)ccc2O1 | 2.8 | 102.0* | -0.3 | -91.8* | 115.0* | 63.1 | 7.5 | 8.7
O=C(c1ccc(F)cc1)N1CCCCN2[C@H](C1)[C@@H](c1ccc(/C=C/c3ccccc3)cc1)[C@@H]2CO | x | 98.8* | -0.7 | -18.0 | 108.9* | 78.7 | 33.1 | 31.7*
Cc1cc(C(=O)Nc2cccc3c2O[C@H](CN(C)C)[C@H](C)CN([C@@H](C)CO)C3=O)n(C)n1 | x | u | 1.2 | 10.6 | 26.3 | -16.3 | 6.1 | 1.5
COC(=O)c1cc(OC)c(OC)cc1NC(=O)COc1ccc(Br)c(C)c1 | -0.1 | x | x | x | x | x | x | x
C[C@H](CO)N1C[C@H](C)[C@@H](CN(C)Cc2ccc(C(=O)Nc3ccccc3N)cc2)OCc2cnnn2CCCC1=O | x | 110.0* | 0.0 | -13.6 | 105.6* | 88.9 | 4.2 | u
CC(=O)c1cccc(NC(=O)CSc2nc3ccccc3c(=O)n2-c2ccccc2)c1 | 0.2 | x | x | x | x | x | x | x
C[C@H](CO)N1C[C@H](C)[C@@H](CN(C)C(=O)CCN2CCCCC2)Oc2ncc(C#Cc3ccccc3)cc2C1=O | -3.2 | 29.2 | 0.5 | -66.3 | x | x | x | x
C[C@H](C(=O)N(C)C[C@H]1OCc2ccccc2-c2c(n(C)c3ccccc23)C(=O)N([C@H](C)CO)C[C@H]1C)c1ccccc1 | x | x | -1.5 | -57.2 | x | x | x | x
O=C(C[C@@H]1CC[C@H]2[C@@H](COC[C@@H](O)CN2Cc2cccc(-c3ccncc3)c2)O1)N1CCCCC1 | x | 63.1 | -0.1 | -10.7 | x | x | x | x
O=S(=O)(Cc1ccccc1)N1CCCCN2[C@H](C1)[C@@H](c1ccc(-c3ccccc3)cc1)[C@@H]2CO | x | 114.5* | 0.0 | -18.3 | 100.7* | 89.3 | 21.8 | 96.3*
